Hits are enriched below; roughly 1.5% of the tested compounds scored in any of these assays.
APJ ag – agonists of human APJ apelin receptor. P35414. CHO-K1 APJ PathHunter beta-arrestin, luminescence; 0% DMSO wells, 100% apelin. activation, % at 20 µM. actives 0.11% (n = 330,000). AID 2520;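 active = activation more than six SD over the plate average, tested at 20 µM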;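 also: 0% = DMSO alone and 100% = apelin-13 at 10 nM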
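Incubation: overnight seeding, 90 min compound at 25 °C, 1 h detection; test system: PathHunter CHO-K1 APJ (AGTRL-1) beta-arrestin reporter cells; amount: 1000 cells/well; doses: one dose, 20 µM compound, 1% DMSO; measured by: beta-gal luminescence; measure: agonist-driven arrestin binding to APJ; benchmarks: negative DMSO alone, positive Apelin-13 at 10 nM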
APJ antagonist – APJ receptor antagonism. P35414. CHO-K1 APJ beta-arrestin complementation, luminescence. inhibition, % at 20 µM. actives 0.32% (n = 330,000);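 active = inhibition above about 40% at 20 µM, limit read from the data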;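 also: cells challenged with 10 nM apelin-13 agonist together with compound; plate controls were apelin-13 plus DMSO wells for no effect and DMSO wells lacking apelin-13 for full effect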
EBI2 antag – EBI2 (human) antagonism; actives 0.81% (n = 360,000); inhibition, % at 5 µM; AID 651636; EBI2 beta-arrestin recruitment, luminescence, 7a,25-OHC stimulated; P32249; in the data active = inhibition above about 38%;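 also: enzyme fragment complementation signal reports receptor beta-arrestin coupling in cells; 0% = agonist plus DMSO wells and 100% = wells without agonist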
CXCR6 inh – inhibitors of human CXCR6 receptor. O00574. CHO-K1 PathHunter CXCR6 beta-arrestin, luminescence. inhibition, % at 20 µM. actives 0.36% (n = 360,000); in the data active = inhibition above about 34%, passing the limit was not always enough;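 also: antagonist mode with CXCL16 agonist at 10 nM final; 0% = 10 nM CXCL16 with DMSO and 100% = unstimulated wells without agonist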
CCR6 antag – CCR6 (human) receptor antagonism; P51684; CHO-K1 CCR6 PathHunter beta-arrestin, luminescence, CCL20-stimulated; inhibition, % at 20 µM; actives 0.49% (n = 340,000); AID 493098;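 active = compounds whose inhibition of the agonist-driven luminescence signal at 20 µM reaches about 50%, limit read from the data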;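 also: cells stimulated with CCL20 at 14 nM final; plate controls were DMSO with CCL20 for no effect and DMSO without agonist for full effect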
Target sequence (P51684 whole entry, looked up): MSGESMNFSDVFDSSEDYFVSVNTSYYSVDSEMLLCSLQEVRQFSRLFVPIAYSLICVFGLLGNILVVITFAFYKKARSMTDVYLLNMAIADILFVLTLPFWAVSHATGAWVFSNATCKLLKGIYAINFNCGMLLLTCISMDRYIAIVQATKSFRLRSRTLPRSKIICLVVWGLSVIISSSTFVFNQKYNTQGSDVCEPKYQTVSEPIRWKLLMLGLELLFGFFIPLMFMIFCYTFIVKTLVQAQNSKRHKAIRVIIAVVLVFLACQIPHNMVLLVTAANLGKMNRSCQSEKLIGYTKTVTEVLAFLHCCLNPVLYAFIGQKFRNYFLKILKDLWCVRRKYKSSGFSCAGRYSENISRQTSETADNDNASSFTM
* marks the source's active call; other numbers are inactive results; / = no result shown.

SMILES	APJ ag	APJ antagonist	EBI2 antag	CXCR6 inh	CCR6 antag
C(=C\c1sc(Nc2ccccc2)n[n+]1-c1ccccc1)/c1ccccc1	/	/	-4	26	66*
C=CC(=O)N1C/C(=C/c2ccccc2)C(=O)/C(=C\c2ccccc2)C1	/	/	39	38*	64*
O=C(NCc1ccc2c(c1)OCO2)C1CCN(S(=O)(=O)c2cccs2)CC1	-2	-5	10	-3	5
COc1ccc(NC(=O)c2cc(-c3ccc(C)o3)nc3ccccc23)c(OC)c1	-1	15	-14	10	5
COc1ccc(-c2csc(N3C(=N)SCC3=O)n2)cc1	-6	19	-4	29	56*
CCCCNC(=O)C1c2ccccc2OCC(=O)N1CC(F)(F)F (stereo unspecified)	/	/	-14	-8	/
Cc1ccc2c(c1)c(C1=c3ccccc3=NC1=O)c(O)n2C	1	26	6	26	51*
COc1cc(/C=C2/SC(=S)N(Cc3ccccc3)C2=O)cc(Cl)c1O	/	/	9	37	47
CC(=O)N(C1CC(C)C(C#N)(C#N)C1(C#N)C#N)N(C)C (stereo unspecified)	-2	15	-9	34	78*
Cc1c(C(=O)Nc2nc3ccccc3[nH]2)oc2ccccc12	-1	8	9	20	56*
CCOc1cc2[nH]c(=S)n(CCCN(CC)CC)c(=O)c2cc1OCC	3	3	4	2	11
N#CC(C#N)=C1C=CC=CN1/C(=C\c1ccccc1)C(=O)c1cccs1	-3	24	-10	9	87*
CCOC(=O)C1NN=C(C(=O)c2ccccc2)C1c1ccc(Cl)cc1 (stereo unspecified)	-4	47*	-2	4	18
CCC(C)(C)NC(=O)CN(C(=O)CNS(=O)(=O)c1ccc(F)cc1)c1ccc2c(c1)OCCO2	-2	-17	3	-6	3
COc1cc(OC)cc(C(=O)NC(=S)Nc2cc3oc4ccccc4c3cc2OC)c1	-5	10	17	15	25
CC(O)(c1ccc(F)c(F)c1)c1nc(-c2ccc(F)c(Cl)c2)cs1 (stereo unspecified)	/	/	5	-2	/
CN(C)c1ccc(N=Nc2nccs2)cc1	/	/	16	51*	/
O=C1Nc2ccccc2/C1=C\C(=O)c1ccccc1	-4	14	61*	16	35
CC(=O)Nc1cccc(Nc2cc(C)nn2C)c1	/	/	-7	-8	/
Cc1c(Br)cccc1NC(=O)C1(C)CCN1Cc1ccccc1OC(F)F (stereo unspecified)	/	/	18	-7	/
Cc1cccc(NC(=O)c2cc3c(=O)n4ccccc4nc3n(CC(C)C)c2=N)c1	0	-40	8	9	29
O=C(COC(=O)c1ccccc1)c1ccc(S(=O)(=O)N2CCCCC2)cc1	-17	27	26	27	38
O=C(c1ccc(Cl)cc1)N1CCC(C(=O)N2CCN(c3ncccn3)CC2)CC1	-5	10	48*	-1	-5
O=C(CSc1nc(-c2cccs2)cc(C(F)(F)F)n1)NCCCn1ccnc1	6	-3	6	7	2
COc1ccccc1C(=O)NCC(=O)OCc1nnc(-c2ccccc2)o1	/	/	0	-3	/
SMILES	APJ ag	APJ antagonist	EBI2 antag	CXCR6 inh	CCR6 antag
O=C(/C=C/c1cccs1)c1ccc(NC(=O)c2cccc(Br)c2)cc1	-2	-16	58*	11	14
O=C1/C(=C\c2ccc(O)cc2)SC(=S)N1/N=C/c1ccc(O)cc1	-7	30	11	47*	66*
COc1cc(/C=N/N=C2/C(=O)Nc3ccccc32)ccc1O	-3	29	-27	14	56*
Cc1ccc(C)c(NCC(=O)NNC(=S)Nc2ccccc2)c1	-5	3	-2	-5	16
COc1ccc(-n2c(-c3ccco3)nc3c(cnn3-c3ccccc3C)c2=O)cc1	-2	-8	-17	-2	9
Cc1ccc(C(=O)N/C(=C\c2ccccc2)C(=O)NCCN2CCOCC2)cc1	-1	13	-6	6	19
NS(=O)(=O)c1ccc(NC2=CC(c3ccc([N+](=O)[O-])cc3)N(c3ccc(S(N)(=O)=O)cc3)C2=O)cc1 (stereo unspecified)	-1	32	-8	60*	50*
C=CC(=O)N1C/C(=C/c2ccc(Cl)cc2)C(=O)/C(=C\c2ccc(Cl)cc2)C1	/	/	75*	50*	62*
COc1ccc(OC)c(C2C(C(=O)c3ccco3)=C(O)C(=O)N2CC2CCCO2)c1 (stereo unspecified)	-1	4	-7	0	15
O=C1C(Nc2ccccc2)=C(NS(=O)(=O)c2ccccc2)C(=O)c2ccccc21	-3	-28	5	18	50*
CC(=O)Nc1sc(N/N=C\c2ccccc2F)nc1-c1cccs1	0	5	-7	11	50*
O=C(CCSc1ccc(Cl)cc1)Nc1cccnc1	-1	15	-6	3	5
O=C(O)c1cccc(CSc2n[nH]c(-c3ccc(Cl)cc3Cl)n2)c1	-1	-6	-3	3	9
Cc1ccc(CNC(=S)Nc2cc(C(=O)O)ccc2C)cc1	-1	8	5	0	-7
Cc1ccccc1-c1ccc(Nc2ccc(N3CCOCC3)cc2)nn1	2	4	71*	3	-12
Cc1cc(N2CCOCC2)ccc1/C=C\[N+](=O)[O-]	6	24	17	32	56*
CCOC(=O)CS(=O)(=O)c1nc(-c2ccc(F)cc2)cc(C(F)(F)F)n1	-1	35	60*	67*	52*
COc1ccc(-c2sc3ccc(OC)cc3c2-c2ccc(OCCN3CCOCC3)cc2)cc1	/	/	52*	-4	28
Cc1ccccc1C(=O)NC(=S)Nc1ccc(Oc2ccc(Cl)cc2)cc1	-6	36	22	25	53*
CCC(C)C1=CC(=Nc2c(C)n(C)n(-c3ccccc3)c2=O)C=C(C(C)CC)C1=O (stereo unspecified)	-6	9	33	33	51*
COc1ccc(C(=O)C(C)OC(=O)c2cccc(S(=O)(=O)Nc3cc(Cl)c(OC)cc3OC)c2)cc1 (stereo unspecified)	-1	-13	37*	-4	17
COCCN=c1scc(-c2ccc3c(c2)NC(=O)CO3)n1/N=C(\C)c1ccc(O)cc1	-6	0	37	56*	/
CCC(C)(C)C(=O)Nc1cc([N+](=O)[O-])ccc1Cl	-2	-30	-11	-3	-16
CCOC(=O)C(=O)/C(C#N)=C/Nc1ccc(F)cc1	1	-4	-12	-3	15
O=C(CN1CCN(S(=O)(=O)N2CCCCC2)CC1)Nc1ccc(Cl)c(Cl)c1	-3	2	25	-2	13

Screening data from PubChem.
